Assay [1] concerns L1210. Briefly: Inhibition of the growth of methotrexate resistant L1210 leukemia/R 81 cells in culture. Format: functional, cell-based. The conditions noted are these: Mus musculus. The method, boiled down:
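MTT viability assay, 48 h. Log-phase cells were plated at […] onto serial drug dilutions in RPMI 1640 with 10% fetal bovine serum, in 8% CO2, humidified. MTT (5 mg/mL stock) was added for 3 h and the formazan dissolved in 0.04 N HCl/2-propanol. A570 was read within 1 h. Each plate carried no-drug control and no-cell blank rows. IC50 determined.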

Assay [2] has as its system L1210. Briefly: Inhibition of the growth of methotrexate sensitive L1210 leukemia/S cells in culture. Format: functional, cell-based. Particulars: Mus musculus. The method, boiled down: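 MTT viability assay, 48 h. MTT (5 mg/mL stock) was added for 3 h and the formazan dissolved in 0.04 N HCl/2-propanol. A570 was read within 1 h. Each plate carried no-drug control and no-cell blank rows. IC50 determined.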

The target in another assay is Thymidylate synthase (Mus musculus, UniProt P07607). Nature of the assay: Inhibition of L1210 leukemia thymidylate synthase (TS) enzyme. Particulars: read-out: I50.
Sequence of Thymidylate synthase (P07607 whole entry): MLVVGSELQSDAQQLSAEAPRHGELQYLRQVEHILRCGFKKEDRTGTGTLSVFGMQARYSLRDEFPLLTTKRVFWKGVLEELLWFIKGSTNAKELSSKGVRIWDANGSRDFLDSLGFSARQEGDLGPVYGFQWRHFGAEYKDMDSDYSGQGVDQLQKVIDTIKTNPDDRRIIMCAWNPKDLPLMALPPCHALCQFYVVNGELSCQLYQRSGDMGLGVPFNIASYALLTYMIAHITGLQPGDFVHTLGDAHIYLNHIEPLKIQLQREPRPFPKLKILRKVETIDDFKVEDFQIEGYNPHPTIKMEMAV

For the compound `C#CCN(Cc1ccc2[nH]c(N)nc(=O)c2c1)c1ccc(C(=O)NC(CCC(=O)O)C(=O)O)cc1` (stereo not given), in the assay with L1210 [1], the IC50 is 116 µM.
With `Nc1nc(=O)c2cc(CSc3ccc(C(=O)NC(CCC(=O)O)C(=O)O)cc3)ccc2[nH]1` (stereo not given), the values for the IC50 in the assay on L1210 [1] and with L1210 [2] were > 200 µM and 7.6 µM, respectively.
The matching figures for `Nc1nc(O)c2cc(COc3ccc(C(=O)NC(CCC(=O)O)C(=O)O)cc3)ccc2n1` (stereo not given): 39 µM and 1.2 µM.
Turning to `O=C(O)CCC(NC(=O)c1ccc(CNc2ccc3ncnc(O)c3c2)cc1)C(=O)O` (stereo not given), the IC50 in the assay on L1210 [1] is > 200 µM; in the assay with L1210 [2], 0.53 µM; at Thymidylate synthase it was 25 µM.
Turning to `C#CCN(Cc1ccc2ncnc(O)c2c1)c1ccc(C(=O)NC(CCC(=O)O)C(=O)O)cc1` (stereo not given), the figures for the IC50 in the assay with L1210 [1] and in the assay with L1210 [2] were 75 µM and 0.27 µM, respectively.
Regarding `O=C(O)CCC(NC(=O)c1ccc(SCc2ccc3ncnc(O)c3c2)cc1)C(=O)O` (stereo not given), the IC50 was > 200 µM with L1210 [1], 1.3 µM in the assay on L1210 [2] and 13.8 µM on Thymidylate synthase.
The matching figures for `O=C(O)CCC(NC(=O)c1ccc(OCc2ccc3ncnc(O)c3c2)cc1)C(=O)O` (stereo not given): > 200 µM, 0.28 µM and 49 µM.
Take `Nc1nc(=O)c2cc(NCc3ccc(C(=O)NC(CCC(=O)O)C(=O)O)cc3)ccc2[nH]1` (stereo not given): the IC50 in the assay with L1210 [1] is > 200 µM; with L1210 [2], 3.2 µM.
The matching figures for `CN(Cc1cnc2nc(N)nc(N)c2n1)c1ccc(C(=O)N[C@@H](CCC(=O)O)C(=O)O)cc1` [METHOTREXATE]: 186 µM and 0.0044 µM.

The record behind these values is ChEMBL document CHEMBL1124448, “Comparison of the biological effects of selected 5,8-dideazafolate analogues with their 2-desamino counterparts” (J Med Chem, 1989).
